Test results published in ChEMBL document CHEMBL1152460, “Phenotypic characterization of resistant Val36 variants of hepatitis C virus NS3-4A serine protease” (Antimicrob Agents Chemother, 2008).

What was measured:
Hepatitis C virus [1] = test: Antiviral activity against HCV Con1-mADE replicon with NS3 serine protease V36M/R155T double mutation in human HuH7 cells after 48 hrs by RNA replicon assay relative to wild type; format: functional, Hepacivirus hominis, subtype 1b Con1-mADE, Huh-7
Procedure, shortened: (§1)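 Stable genotype 1b Con1 subgenomic neo replicon cell lines carried three adaptive mutations. They were made by electroporating T7 runoff transcripts (ScaI-linearized template) into naive Huh-7 cells, selected with 0.5 mg/ml G418 and kept in 0.25 mg/ml. Mutations were confirmed by RT-PCR sequencing. EC50 came from a 48-h assay, at least three independent assays, mean ± SD. Fold change = variant mean EC50 / wild-type EC50.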

Hepatitis C virus [2] = test: Antiviral activity against HCV Con1-mADE replicon with NS3 serine protease V36A/R155K double mutation in human HuH7 cells after 48 hrs by RNA replicon assay relative to wild type; format: functional, Hepacivirus hominis, subtype 1b Con1-mADE, Huh-7; procedure, shortened: as §1
Hepatitis C virus [3] = test: Antiviral activity against HCV Con1-mADE replicon with NS3 serine protease V36M/R155K double mutation in human HuH7 cells after 48 hrs by RNA replicon assay; format: functional, organism-based, Hepacivirus hominis; conditions: subtype 1b Con1-mADE, Huh-7, 48 h; procedure, shortened: as §1
Hepatitis C virus [4] = test: Antiviral activity against wild type Con1-mADE HCV replicon in human HuH7 cells after 48 hrs by RNA replicon assay; format: functional, organism-based, Hepacivirus hominis; conditions: subtype 1b Con1-mADE, Huh-7, 48 h; procedure, shortened: as §1
Hepatitis C virus [5] = test: Antiviral activity against HCV Con1-mADE replicon with NS3 serine protease V36A mutation in human HuH7 cells after 48 hrs by RNA replicon assay relative to wild type; format: functional, Hepacivirus hominis, subtype 1b Con1-mADE, Huh-7; procedure, shortened: as §1
Hepatitis C virus [6] = test: Antiviral activity against HCV Con1-mADE replicon with NS3 serine protease V36M mutation in human HuH7 cells after 48 hrs by RNA replicon assay relative to wild type; format: functional, Hepacivirus hominis, subtype 1b Con1-mADE, Huh-7; procedure, shortened: as §1
Hepatitis C virus [7] = test: Antiviral activity against HCV Con1-mADE replicon with NS3 serine protease V36A/R155T double mutation in human HuH7 cells after 48 hrs by RNA replicon assay relative to wild type; format: functional, Hepacivirus hominis, subtype 1b Con1-mADE, Huh-7; procedure, shortened: as §1
Hepatitis C virus [8] = test: Antiviral activity against HCV Con1-mADE replicon with NS3 serine protease V36A/R155T double mutation in human HuH7 cells after 48 hrs by RNA replicon assay; format: functional, organism-based, Hepacivirus hominis; conditions: subtype 1b Con1-mADE, Huh-7, 48 h; procedure, shortened: as §1
Hepatitis C virus [9] = test: Antiviral activity against HCV Con1-mADE replicon with NS3 serine protease V36L mutation in human HuH7 cells after 48 hrs by RNA replicon assay relative to wild type; format: functional, Hepacivirus hominis, subtype 1b Con1-mADE, Huh-7; procedure, shortened: as §1
Hepatitis C virus [10] = test: Antiviral activity against HCV Con1-mADE replicon with NS3 serine protease V36M mutation in human HuH7 cells after 48 hrs by RNA replicon assay; format: functional, organism-based, Hepacivirus hominis; conditions: subtype 1b Con1-mADE, Huh-7, 48 h; procedure, shortened: as §1
Hepatitis C virus [11] = test: Antiviral activity against HCV Con1-mADE replicon with NS3 serine protease T54A mutation in human HuH7 cells after 48 hrs by RNA replicon assay; conditions: subtype 1b Con1-mADE, Huh-7, 48 h
Hepatitis C virus [12] = test: Antiviral activity against HCV Con1-mADE replicon with NS3 serine protease V36A mutation in human HuH7 cells after 48 hrs by RNA replicon assay; format: functional, organism-based, Hepacivirus hominis; conditions: subtype 1b Con1-mADE, Huh-7, 48 h; procedure, shortened: as §1
Hepatitis C virus [13] = test: Antiviral activity against HCV Con1-mADE replicon with NS3 serine protease V36A/R155K double mutation in human HuH7 cells after 48 hrs by RNA replicon assay; format: functional, organism-based, Hepacivirus hominis; conditions: subtype 1b Con1-mADE, Huh-7, 48 h; procedure, shortened: as §1
Hepatitis C virus [14] = test: Antiviral activity against HCV Con1-mADE replicon with NS3 serine protease V36M/R155T double mutation in human HuH7 cells after 48 hrs by RNA replicon assay; format: functional, organism-based, Hepacivirus hominis; conditions: subtype 1b Con1-mADE, Huh-7, 48 h; procedure, shortened: as §1
Hepatitis C virus [15] = test: Antiviral activity against HCV Con1-mADE replicon with NS3 serine protease V36M/R155K double mutation in human HuH7 cells after 48 hrs by RNA replicon assay relative to wild type; format: functional, Hepacivirus hominis, subtype 1b Con1-mADE, Huh-7; procedure, shortened: as §1
NS3 protease [16] = target: NS3 protease (Hepacivirus C, UniProt C1KIQ2, R155K/V36M); test: Inhibition of HCV genotype 1a NS3 protease V36M/R155K double mutant expressed in Escherichia coli BL21 (DE3); design: species or system Hepatitis C virus subtype 1a
Procedure, shortened: (§2)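 NS3 protease domain (genotype 1a isolate 3201 or 1b isolate 3111) was expressed in E. coli BL21(DE3) with 5 h, 1 mM IPTG at 25°C, then purified by Talon and gel filtration. Enzyme was preincubated with 5 μM KK4A cofactor (10 min 25°C, 10 min 30°C), then inhibitor 60 min at 30°C, then 5 μM RET-S1 FRET substrate 20 min at 30°C. Substrate turnover was 10–20%. IC50(1 h) was fitted; 3–5 experiments, mean ± SD.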

Hepatitis C virus [17] = test: Selectivity ratio of IC50 for HCV genotype 1b NS3 protease V36A mutant to IC50 for wild type HCV genotype 1b NS3 protease; design: species or system Hepatitis C virus subtype 1b
Procedure, shortened: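 Purified genotype 1b NS3 protease domain (wild-type isolate 3111 or V36A), E. coli BL21(DE3)-expressed, preincubated with 5 μM KK4A cofactor peptide 10 min 25°C then 10 min 30°C; inhibitor 60 min 30°C; then 5 μM RET-S1 FRET depsipeptide 20 min 30°C, 10–20% turnover. IC50(1 h) fitted; fold change = variant/wild-type IC50, 3–5 independent experiments, mean ± SD.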

Hepatitis C virus [18] = test: Antiviral activity against HCV Con1-mADE replicon with NS3 serine protease V36G mutation in human HuH7 cells after 48 hrs by RNA replicon assay; format: functional, organism-based, Hepacivirus hominis; conditions: subtype 1b Con1-mADE, Huh-7, 48 h; procedure, shortened: as §1
Hepatitis C virus [19] = test: Antiviral activity against HCV Con1-mADE replicon with NS3 serine protease T54A mutation in human HuH7 cells after 48 hrs by RNA replicon assay relative to wild type
NS3 protease [20] = target: NS3 protease (Hepacivirus C, UniProt C1KIQ2, V36L); test: Inhibition of HCV genotype 1a NS3 protease V36L mutant expressed in Escherichia coli BL21 (DE3); design: species or system Hepatitis C virus subtype 1a; procedure, shortened: as §2
Hepatitis C virus [21] = test: Antiviral activity against HCV Con1-mADE replicon with NS3 serine protease V36G mutation in human HuH7 cells after 48 hrs by RNA replicon assay relative to wild type; format: functional, Hepacivirus hominis, subtype 1b Con1-mADE, Huh-7
Procedure, shortened: (§3)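 Stable HCV genotype 1b subgenomic replicon (Con1-mADE, neo) cell lines made by electroporating ScaI-linearized T7 runoff RNA into naïve Huh-7 cells; selected in 0.5 mg/ml G418, maintained in 0.25 mg/ml; NS3 substitutions confirmed by RT-PCR sequencing. EC50 from 48-h replicon RNA reduction assay, ≥3 independent experiments, mean ± SD; fold change = variant mean EC50 / wild-type mean EC50.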

Hepatitis C virus [22] = test: Antiviral activity against HCV Con1-mADE replicon with NS3 serine protease V36M/A156T double mutation in human HuH7 cells after 48 hrs by RNA replicon assay; format: functional, organism-based, Hepacivirus hominis; conditions: subtype 1b Con1-mADE, Huh-7, 48 h; procedure, shortened: as §1
Hepatitis C virus [23] = test: Antiviral activity against HCV Con1-mADE replicon with NS3 serine protease V36A/T54A double mutation in human HuH7 cells after 48 hrs by RNA replicon assay relative to wild type; format: functional, Hepacivirus hominis, subtype 1b Con1-mADE, Huh-7; procedure, shortened: as §3
Hepatitis C virus [24] = test: Antiviral activity against HCV Con1-mADE replicon with NS3 serine protease V36M/A156T double mutation in human HuH7 cells after 48 hrs by RNA replicon assay relative to wild type; format: functional, Hepacivirus hominis, subtype 1b Con1-mADE, Huh-7; procedure, shortened: as §3
Hepatitis C virus [25] = test: Inhibition of HCV genotype 1b NS3 protease V36A mutant expressed in Escherichia coli BL21 (DE3); design: species or system Hepatitis C virus subtype 1b; procedure, shortened: as §2
Hepatitis C virus [26] = test: Antiviral activity against HCV genotype 1 infected in patient assessed as logarithmic maximal reduction in plasma HCV RNA level at 750 mg dosed every 8 hrs measured after 14 days; format: functional, Hepacivirus hominis
Hepatitis C virus [27] = test: Inhibition of wild type HCV genotype 1b NS3 protease expressed in Escherichia coli BL21 (DE3); design: species or system Hepatitis C virus subtype 1b
Procedure, shortened: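 NS3 protease domain (genotype 1a isolate 3201 or 1b isolate 3111) induced 5 h with 1 mM IPTG at 25°C and purified by Talon affinity and gel filtration. Preincubated with 5 μM KK4A cofactor peptide, then with inhibitor 60 min at 30°C. Then 20 min at 30°C with 5 μM RET-S1 FRET depsipeptide, reading product release at 10–20% turnover. IC50(1 h) by curve fit; 3–5 independent experiments, mean ± SD.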

Hepatitis C virus [28] = test: Antiviral activity against HCV Con1-mADE replicon with NS3 serine protease V36L mutation in human HuH7 cells after 48 hrs by RNA replicon assay; format: functional, organism-based, Hepacivirus hominis; conditions: subtype 1b Con1-mADE, Huh-7, 48 h; procedure, shortened: as §1
Hepatitis C virus [29] = test: Antiviral activity against HCV genotype 1 infected in patient assessed as log10 reduction in plasma HCV RNA level at 750 mg dosed every 8 hrs measured after 2 days; format: functional, Hepacivirus hominis
[30] = Inhibition of wild type HCV genotype 1a NS3 protease expressed in Escherichia coli BL21 (DE3) measured after 1 hr
NS3 protease [31] = target: NS3 protease (Hepacivirus C, UniProt C1KIQ2, V36M); test: Inhibition of HCV genotype 1a NS3 protease V36M mutant expressed in Escherichia coli BL21 (DE3); design: species or system Hepatitis C virus subtype 1a; procedure, shortened: as §2
Hepatitis C virus [32] = test: Antiviral activity against HCV Con1-mADE replicon with NS3 serine protease V36A/T54A double mutation in human HuH7 cells after 48 hrs by RNA replicon assay; format: functional, organism-based, Hepacivirus hominis; conditions: subtype 1b Con1-mADE, Huh-7, 48 h; procedure, shortened: as §1

SMILES | fold change (FC) (Hepatitis C virus [1]) | fold change (FC) (Hepatitis C virus [2]) | EC50 (Hepatitis C virus [3]) | EC50 (Hepatitis C virus [4]) | fold change (FC) (Hepatitis C virus [5]) | fold change (FC) (Hepatitis C virus [6]) | fold change (FC) (Hepatitis C virus [7]) | EC50 (Hepatitis C virus [8]) | fold change (FC) (Hepatitis C virus [9]) | EC50 (Hepatitis C virus [10]) | EC50 (Hepatitis C virus [11]) | EC50 (Hepatitis C virus [12]) | EC50 (Hepatitis C virus [13]) | EC50 (Hepatitis C virus [14]) | fold change (FC) (Hepatitis C virus [15]) | also measured
NC(=O)c1ncn([C@@H]2O[C@H](CO)[C@@H](O)[C@H]2O)n1 [RIBAVIRIN] | 0.6 | 0.6 | 41 µM | 58 µM | 0.8 | 0.6 | 0.7 | 42 µM | 0.4 | 33 µM | 22 µM | 43 µM | 36 µM | 36 µM | 0.7 | 
CCC[C@H](NC(=O)[C@@H]1[C@H]2CCC[C@H]2CN1C(=O)[C@@H](NC(=O)[C@@H](NC(=O)c1cnccn1)C1CCCCC1)C(C)(C)C)C(=O)C(=O)NC1CC1 [TELAPREVIR] | >62 | 40 | 30 µM | 0.49 µM | 7.4 | 7 | >62 | > 30 µM | 2.2 | 3.4 µM | 3 µM | 3.6 µM | 20 µM | > 30 µM | 62 | IC50 (NS3 protease [16]): 3.4 µM; fold change (FC) (Hepatitis C virus [17]): 3.6; EC50 (Hepatitis C virus [18]): 5.4 µM; fold change (FC) (Hepatitis C virus [19]): 6.3; IC50 (NS3 protease [20]): 0.13 µM; fold change (FC) (Hepatitis C virus [21]): 11.2; EC50 (Hepatitis C virus [22]): > 30 µM; fold change (FC) (Hepatitis C virus [23]): 20.1; fold change (FC) (Hepatitis C virus [24]): >62; IC50 (Hepatitis C virus [25]): 0.23 µM; Activity (Hepatitis C virus [26]): 4.65; IC50 (Hepatitis C virus [27]): 0.063 µM; EC50 (Hepatitis C virus [28]): 1.1 µM; Activity (Hepatitis C virus [29]): 3; IC50 [30]: 0.05 µM; IC50 (NS3 protease [31]): 0.27 µM; EC50 (Hepatitis C virus [32]): 9.7 µM
